From ChEMBL document CHEMBL1127050, “Tyrosine kinase inhibitors. 1. Structure-activity relationships for inhibition of epidermal growth factor receptor tyrosine kinase activity by 2,3-dihydro-2-thioxo-1H-indole-3-alkanoic acids and 2,2'-dithiobis(1H-indole-3-alkanoic acids)” (J Med Chem, 1993) come the findings set out here.

One assay relates to Swiss 3T3 (Mus musculus). The assay can be described thus: Inhibition of Swiss 3T3 mouse fibroblast proliferation.
Assay [1] deals with Epidermal growth factor receptor (Homo sapiens, UniProt P00533). Kind of assay: Inhibition of EGF-stimulated EGFR tyrosine kinase activity using plasma membrane vesicles shed from cultured human A431 carcinoma cells. It is filed as functional, cell-based, A-431. In short, it runs like this: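 EGFR source: A431 shed membrane vesicles, solubilized in 4% Triton X-100/10% glycerol, 10 μg total protein per reaction. Final buffer: 20 mM HEPES pH 7.4, 15 mM MgCl₂, 4 mM MnCl₂, 0.02% BSA, 5 μM ATP with [γ-³²P]ATP, Glu:Ala:Tyr (6:3:1) copolymer substrate, 250 ng EGF. Run 10 min at room temperature, stopped with cold TCA/pyrophosphate. Filter-bound ³²P counted. IC50 is 50% reduction of incorporation. Autophosphorylation controls included.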
Epidermal growth factor receptor, sequence (P00533 whole entry): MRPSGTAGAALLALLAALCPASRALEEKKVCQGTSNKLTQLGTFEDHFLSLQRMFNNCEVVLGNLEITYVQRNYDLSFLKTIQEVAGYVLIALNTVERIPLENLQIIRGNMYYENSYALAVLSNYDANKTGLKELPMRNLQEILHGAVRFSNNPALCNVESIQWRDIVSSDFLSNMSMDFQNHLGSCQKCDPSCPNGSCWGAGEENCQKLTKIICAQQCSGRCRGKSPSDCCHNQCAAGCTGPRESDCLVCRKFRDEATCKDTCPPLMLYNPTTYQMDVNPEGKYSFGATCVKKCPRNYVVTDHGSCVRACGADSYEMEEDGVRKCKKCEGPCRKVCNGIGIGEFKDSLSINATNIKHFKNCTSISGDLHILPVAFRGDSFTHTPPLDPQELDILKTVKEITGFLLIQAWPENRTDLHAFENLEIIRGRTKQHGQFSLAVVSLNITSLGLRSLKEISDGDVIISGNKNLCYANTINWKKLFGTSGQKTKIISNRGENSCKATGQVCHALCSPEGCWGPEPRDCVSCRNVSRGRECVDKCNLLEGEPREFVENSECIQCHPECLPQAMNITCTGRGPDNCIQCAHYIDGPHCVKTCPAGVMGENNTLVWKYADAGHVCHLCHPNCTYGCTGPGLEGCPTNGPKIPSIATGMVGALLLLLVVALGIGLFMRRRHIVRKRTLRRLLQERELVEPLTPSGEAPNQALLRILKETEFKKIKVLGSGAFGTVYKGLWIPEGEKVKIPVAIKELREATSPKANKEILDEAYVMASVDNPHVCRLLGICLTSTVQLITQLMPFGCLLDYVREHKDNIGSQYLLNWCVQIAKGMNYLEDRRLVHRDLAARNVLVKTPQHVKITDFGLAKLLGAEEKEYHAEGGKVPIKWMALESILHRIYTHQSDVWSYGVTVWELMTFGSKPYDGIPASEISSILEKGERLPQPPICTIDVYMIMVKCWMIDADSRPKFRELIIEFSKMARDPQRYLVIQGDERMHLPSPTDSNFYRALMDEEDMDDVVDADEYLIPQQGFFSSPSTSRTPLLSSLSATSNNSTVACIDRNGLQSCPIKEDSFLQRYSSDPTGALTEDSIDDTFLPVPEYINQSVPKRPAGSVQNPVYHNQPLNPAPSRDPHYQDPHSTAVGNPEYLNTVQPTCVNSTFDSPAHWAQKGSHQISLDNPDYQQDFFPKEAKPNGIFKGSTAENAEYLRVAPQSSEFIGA

For `COC(=O)CCc1c(SSc2[nH]c3ccccc3c2CCC(=O)OC)[nH]c2ccccc12`, the values for the IC50 (in the assay with Swiss 3T3 (Mus musculus); in assay [1]) were 7.4 µM and 21 µM, respectively.
For `CN1C(=S)C(CC(=O)O)c2ccccc21` (centres undefined), the IC50 in assay [1] is > 100 µM.
Turning to `O=CN/C=C/c1cc(O)ccc1O` [ERBSTATIN], inhibition in assay [1] was half-maximal at 2 µM (IC50).
Still for that read-out and setting: in the case of `Cn1c(SSc2c(CCC(=O)O)c3ccccc3n2C)c(CCC(=O)O)c2ccccc21` it was 3.1 µM.
On to `O=C(O)CCC1C(S)=Nc2ccccc21` (centres undefined), for which the IC50 with Swiss 3T3 (Mus musculus) was 64 µM; in assay [1], 1.62 µM.
On to `CN1C(=S)C(CCC(=O)O)c2ccccc21` (centres undefined), for which, in assay [1], inhibition was half-maximal at 6.7 µM (IC50).
Still for that read-out and setting: in the case of `Cc1cccc2c(CCC(=O)O)c(SSc3[nH]c4c(C)cccc4c3CCC(=O)O)[nH]c12` it was 1.5 µM; in that of `CN1C(=S)C(CCCC(=O)O)c2ccccc21` (centres undefined), > 100 µM.
Same read-out and setting: then `COC(=O)Cc1c(SSc2c(CC(=O)OC)c3ccccc3n2C)n(C)c2ccccc12`, with 33 µM.
With `Cn1c(SSc2c(CC(=O)O)c3ccccc3n2C)c(CC(=O)O)c2ccccc21`, the values for the half-maximal inhibitory concentration (IC50) (with Swiss 3T3 (Mus musculus); in assay [1]) were 36 µM and 53 µM, respectively.
For the compound `COC(=O)CCCc1c(SSc2[nH]c3ccccc3c2CCCC(=O)OC)[nH]c2ccccc12`, in assay [1], the IC50 is > 100 µM.
Same read-out and setting: in the case of `COC(=O)Cc1c(Sc2c(CC(=O)OC)c3ccccc3n2C)n(C)c2ccccc12` it was > 100 µM.
On the same count and under the same terms, in the case of `COC(=O)CC1C(=S)N(C)c2ccccc21` (centres undefined) it was > 100 µM.
`O=C(O)Cc1c(SSSc2[nH]c3ccccc3c2CC(=O)O)[nH]c2ccccc12`: in the assay on Swiss 3T3 (Mus musculus), the IC50 turned out to be 8 µM.
`O=C(O)CCCC1C(=S)Nc2ccccc21` (centres undefined) came in with an IC50 in assay [1] of 6.7 µM.
On the same count and under the same terms, then `COC(=O)CCN1C(=S)C(CCC(=O)OC)(CCC(=O)OC)c2ccccc21`, with > 100 µM.
Take `COC(=O)Cc1c(SSSc2[nH]c3ccccc3c2CC(=O)OC)[nH]c2ccccc12`: the IC50 was 1 µM with Swiss 3T3 (Mus musculus) and 35 µM in assay [1].
Consider `COC(=O)CCCC1C(=S)N(C)c2ccccc21` (centres undefined), for which the 50% inhibitory concentration (IC50) in assay [1] is > 100 µM.
Consider `O=C(O)Cc1c(SSc2[nH]c3ccccc3c2CC(=O)O)[nH]c2ccccc12`, for which the IC50 in the assay with Swiss 3T3 (Mus musculus) is > 50 µM; in assay [1] it was 10.2 µM.
In the same order, the values of `COC(=O)CCC1C(S)=Nc2ccccc21` (centres undefined) are 16 µM and > 100 µM.
On the same counts, the results for `COC(=O)CCc1c(SSc2c(CCC(=O)OC)c3ccccc3n2C)n(C)c2ccccc12` are 5.2 µM and > 100 µM.
As for `COC(=O)CCC1C(=S)N(C)c2ccccc21` (centres undefined), in assay [1], the IC50 is > 100 µM.
Regarding `O=C(O)CCc1c(SSc2[nH]c3ccccc3c2CCC(=O)O)[nH]c2ccccc12`, the IC50 with Swiss 3T3 (Mus musculus) came to 59 µM; in assay [1], 4.2 µM.
In assay [1], `COC(=O)CC1C(=S)Nc2ccccc21` (centres undefined) returned an IC50 of 100 µM.
In the case of `Cc1ccc2[nH]c(SSc3[nH]c4ccc(C)cc4c3CCC(=O)O)c(CCC(=O)O)c2c1`, the IC50 in the assay with Swiss 3T3 (Mus musculus) is > 50 µM.
`COC(=O)CCCc1c(SSc2c(CCCC(=O)OC)c3ccccc3n2C)n(C)c2ccccc12`: the half-maximal inhibitory concentration (IC50) in the assay on Swiss 3T3 (Mus musculus) was 1.8 µM; in assay [1] it was > 100 µM.
On to `COC(=O)CCCC1C(=S)Nc2ccccc21` (centres undefined), for which the IC50 in assay [1] was > 100 µM.
The same measure, in the same setting: in the case of `O=C(O)CCC1(CCC(=O)O)C(=S)Nc2ccccc21` it was > 100 µM; in that of `COC(=O)CCC1(CCC(=O)OC)C(=S)Nc2ccccc21`, > 100 µM.
As to `COC(=O)Cc1c(SSc2[nH]c3ccccc3c2CC(=O)OC)[nH]c2ccccc12`, in the assay with Swiss 3T3 (Mus musculus), the IC50 was 2.3 µM.
